The values that follow come from ChEMBL document CHEMBL4665690, “Proversilins A-E, Drimane-Type Sesquiterpenoids from the Endophytic Aspergillus versicolor” (J Nat Prod, 2020).

Holding throughout (type): functional, cell-based
Test [1] deals with SW480. The test is described as follows: Cytotoxicity against human SW480 cells assessed as reduction in cell viability after 48 hrs by MTT assay. Conditions: SW480, 48 h. The method in brief: (§1)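 Cells exposed 48 h to compounds at 0.0625 to 40 μM, with cisplatin and paclitaxel as positive controls. Survival read by MTT, absorbance at 570 nm. Data are means of three replicates. IC50 derived from a standard dose–response curve fit.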

Test [2] deals with MCF7. The test is described as follows: Cytotoxicity against human MCF7 cells assessed as reduction in cell viability after 48 hrs by MTT assay. The following applies: MCF7, 48 h. The method in brief: as §1
Test [3] concerns A549. As to the kind of experiment: Cytotoxicity against human A549 cells assessed as reduction in cell viability after 48 hrs by MTT assay. Conditions: A549, 48 h. The gist of the method: as §1
In general terms: Tetrazolium assays rely on reduction of a dye to a coloured formazan, in cell work by metabolically active cells.

For test [4], the system named is NCM460. As to the kind of experiment: Cytotoxicity against human NCM460 cells assessed as reduction in cell viability after 48 hrs by MTT assay. The following applies: NCM460, 48 h. The gist of the method: as §1
In test [5] the test system is SMMC-7721. As to the kind of experiment: Cytotoxicity against human SMMC-7721 cells assessed as reduction in cell viability after 48 hrs by MTT assay. Conditions: SMMC-7721, 48 h. The method in brief: as §1
Test [6] has as its system HL-60. The test is described as follows: Cytotoxicity against human HL-60 cells assessed as reduction in cell viability after 48 hrs by MTT assay. Conditions: HL-60, 48 h. The gist of the method:
as §1

`C[C@]1(CO)CCC[C@]2(C)C3=C(CC[C@@H]12)C(=O)OC3`: the IC50 in test [1], in test [2], in test [3], in test [4], in test [5] and in test [6] was more than 40 µM each time.
Regarding `CC(=O)N[C@H](CC(=O)O[C@@H]1CC(C)(C)[C@@H]2CCC3=C(COC3=O)[C@@]2(C)C1)c1ccccc1`, the IC50 in test [1] is 12.4 µM; in test [2] it was 11.8 µM; in test [3], 15 µM; in test [4], more than 40 µM; in test [5], 12.6 µM; in test [6], 7.3 µM.
As for `CC(=O)N[C@H](CC(=O)OC[C@@]1(C)CCC[C@]2(C)C3=C(CC[C@@H]12)C(=O)OC3)c1ccccc1`, the IC50 in test [1], in test [2], in test [3], in test [4], in test [5] and in test [6] was more than 40 µM in each case.
Take `CC(=O)N[C@H](CC(=O)O[C@@H]1C[C@](C)(CO)[C@@H]2CCC3=C(COC3=O)[C@@]2(C)C1)c1ccccc1`: the concentration for half-maximal inhibition (IC50) in test [1], in test [2], in test [3], in test [4], in test [5] and in test [6] was more than 40 µM each time.
For `CC(=O)N[C@H](CC(=O)O[C@@H]1C[C@](C)(C=O)[C@@H]2CCC3=C(COC3=O)[C@@]2(C)C1)c1ccccc1`, the half-maximal inhibitory concentration (IC50) is 16.4 µM in test [1]; 18.3 µM in test [2]; 28.4 µM in test [3]; more than 40 µM in test [4]; 19.4 µM in test [5]; 9.9 µM in test [6].
In the case of `CC(=O)O[C@H]1C(=O)[C@@]2(C)[C@H]([C@H](OC(=O)c3ccccc3)[C@]3(O)C[C@H](OC(=O)[C@H](O)[C@@H](NC(=O)c4ccccc4)c4ccccc4)C(C)=C1C3(C)C)[C@]1(OC(C)=O)CO[C@@H]1C[C@@H]2O` [PACLITAXEL], the concentration for half-maximal inhibition (IC50) in test [1], in test [2], in test [3], in test [4], in test [5] and in test [6] was less than 0.008 µM throughout.

Broadly, the IC50 is the concentration that gives 50% inhibition.
